High-throughput results deposited in PubChem BioAssay by Johns Hopkins Ion Channel Center.
In the library only some 3.5% were active in any assay of this set; here they are far more common.
MrgX1 PAM: positive allosteric modulators of MrgX1, primary screen, HEK293 cells, Fluo-4 calcium flux; Mas-related G-protein coupled receptor member X1 (Homo sapiens), Q96LB2; FDSS; active compounds read high; B-score at 10 µM; hit rate 0.63% among 310,000;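 active = plate-corrected calcium response at least 3 library SD above typical, normal starting fluorescence, not activating the receptor alone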;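 note: compound read alongside a low EC10 to EC30 dose of BAM8-22 agonist; peak minus trough fluorescence over baseline measured at the second addition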
MrgX1 ag: agonists of human MrgX1 receptor, primary screen, HEK293 cells, Fluo-4 calcium flux | Fluo-4 calcium fluorescence, agonist mode; active compounds read high | hit rate 0.44% among 310,000 | Mas-related G-protein coupled receptor member X1 (Homo sapiens), Q96LB2 | B-score at 10 µM;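 active = calcium response B-score plate-corrected fluorescence ratio at least 3 library SD, with starting fluorescence B-score inside 5 SD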
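Material: MrgX1-expressing HEK293 cells; input: 15,000 cells per well; doses: test compound given as first of three sequential additions; schedule: overnight plating before 1 h dye loading; technique: Fluo-4 NW calcium-flux fluorescence, kinetic read; evaluation: baseline-normalised fluorescence change ratio, B-scored; control set: plate-wise positive and negative controls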
RGS4 inh: RGS4 inhibitors, primary screen, cell-based, HEK293 M3R inducible RGS4, calcium flux; hit rate 0.45% among 310,000; Fluo-4 calcium flux; active compounds read high; triggered by carbachol at its EC20; B-score at 10 µM;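 active = B-score, a plate-corrected calcium signal, over three deviations above library mean, with baseline fluorescence within five deviations of library mean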;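 note: RGS4 expression induced by doxycycline in cells with stable M3 receptor; B-score is computed from the integrated fluorescence ratio over baseline after carbachol; higher B-score means a larger calcium signal and so more RGS4 inhibition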
Target sequence (P49798 whole entry, looked up): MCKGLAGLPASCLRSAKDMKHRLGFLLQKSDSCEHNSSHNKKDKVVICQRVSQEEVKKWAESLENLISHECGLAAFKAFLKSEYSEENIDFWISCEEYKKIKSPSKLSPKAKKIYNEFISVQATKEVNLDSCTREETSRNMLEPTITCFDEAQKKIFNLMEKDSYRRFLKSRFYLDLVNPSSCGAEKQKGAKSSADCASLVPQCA
MrgX1 antag: antagonists of human MrgX1 receptor, primary screen, HEK293 cells, Fluo-4 calcium flux. Mas-related G-protein coupled receptor member X1 (Homo sapiens), Q96LB2. BAM8-22 antagonism; active compounds read low. B-score at 10 µM. hit rate 1.3% among 310,000. AID 588676, 2011;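 active = calcium-response B-score plate-corrected more than 3 library SD below zero, starting fluorescence within 5 deviations, no agonist response on first addition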;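 note: peak minus trough fluorescence over baseline after final BAM8-22 challenge near maximal dose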
RGS4 pot: RGS4 potentiators or activators, primary screen, cell-based, HEK293 M3R inducible RGS4, calcium flux; B-score at 10 µM; AID 463111, 2010; hit rate 0.92% among 310,000; carbachol calcium flux Fluo4; active compounds read low;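 active = B-score of the integrated calcium signal more than 4 SD below the library mean, with starting fluorescence not abnormally high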;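 note: negative B-score means reduced calcium response which marks RGS4 activation or potentiation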
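System: HEK293 FlpIn-TREx cells, stable M3R, doxycycline-inducible RGS4. Timing: overnight RGS4 induction, 30 min dye load 37 °C, 20 min compound RT. Also added: carbachol, ECmax concentration. Measured by: Fluo4 fluorescence kinetic imaging of calcium. Evaluation: integrated calcium ratio converted to B score.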
Of the large screens only hits and unclear results are named; the others gave an inactive call.

Cc1nc(NCC(c2ccccc2)N(C)C)c2c(C)c(C)sc2n1 (stereo unspecified)	RGS4 pot -9.5
CC(C)c1ccc(C(=O)N/N=C/c2cccc(Cl)c2Cl)cc1	MrgX1 PAM 6.5
CCOc1ccc(Br)cc1/C(C)=N\NC1=NCCN1	RGS4 pot -7
C=CCNc1nc(Nc2ccc(-c3nc4ccccc4o3)cc2)nc(N2CCOCC2)n1	RGS4 pot -7.1
Fc1ccc(-n2nnc(-c3nccs3)n2)cc1	none
COc1ccc(C(=O)NC(=S)NNC(=O)c2cccc(C)c2)cc1	MrgX1 ag 102, RGS4 pot -8.4
COc1cccc(S(=O)(=O)Nc2cccc(C(=O)N3CCCC3)c2)c1	none
Cc1nn(Cc2ccc(Cl)cc2)c(C)c1NC(=O)CSc1n[nH]c(C)c1[N+](=O)[O-]	MrgX1 antag -4.8
CC(=O)c1ccc(N2CCN(C(=O)c3cc(-c4ccncc4)nc4ccc(Cl)cc34)CC2)cc1	RGS4 pot -7.4
CCCc1nnc(NC(=O)CCC(=O)NC2CCCc3ccccc32)s1 (stereo unspecified)	none
CCOC(=O)N1CCN(C(=O)c2ccc(Cn3c(=S)[nH]c4ccc(Br)cc4c3=O)cc2)CC1	MrgX1 antag -5.6
N=c1oc2c3c4c(cc2cc1C(=O)Nc1ccccc1)CCCN4CCC3	RGS4 pot -9.3
COc1cc(CNCc2cc(OC)c(OC)c(OC)c2)cc(OC)c1	none
C/C(CC(C)(C)C1CCCCC1)=N\NC(N)=S	MrgX1 antag -8.7
COC(=O)C(CC(=O)c1ccc(Br)cc1)n1ccnc1 (stereo unspecified)	RGS4 inh 6.64 (no result: MrgX1 PAM, MrgX1 ag, MrgX1 antag)
O=C(C1CCN(S(=O)(=O)N2CCCC2)CC1)N1CCCCC1	none
Cc1sc2ncnc(N3CCC(C(=O)Nc4nnc(SCc5ccccc5F)s4)CC3)c2c1C	none
CCCN1C(=O)c2cc(C(=O)Nc3ccccc3OC)ccc2C1Nc1ccccc1OC (stereo unspecified)	RGS4 pot -7.23
C=CCc1cccc(CNc2c(C)cc(C)cc2C)c1O	none
O=C(CCNC(=O)c1ccco1)Nc1ccc(OC(F)F)cc1	none
Cc1sc2ncnc(NCC(c3ccccc3)N(C)C)c2c1C (stereo unspecified)	RGS4 pot -7.5
CCOC(=O)C1CCCN(C(=O)c2cc(CN3C(=O)c4ccccc4C3=O)ccc2OC)C1 (stereo unspecified)	none
O=C(CN1CCCc2ccccc21)Nc1ccc(F)cc1[N+](=O)[O-]	none
Cc1ccc([N+](=O)[O-])cc1S(=O)(=O)Nc1ccc(-c2ccc(N3CCCC3)nn2)cc1	MrgX1 PAM 16
Cn1cccc1/C=N/n1c(-c2ccc(Cl)cc2Cl)n[nH]c1=S	MrgX1 ag 27
CCOc1cc(/C=C(/C#N)C(=O)Nc2ccc(O)cc2)cc(Br)c1O	MrgX1 ag 62
O=[N+]([O-])c1cc(C(F)(F)F)ccc1NCCOc1ccccc1	MrgX1 PAM 9.1
O=C(COc1ccc(F)cc1)Nc1nnc(S(=O)(=O)N2CCCC2)s1	none
Cc1ccc(OCC(=O)NNC(=S)NC(=O)C2CCCCC2)c(C)c1	MrgX1 ag 48, RGS4 pot -7.1
CN(C1CCCCC1)S(=O)(=O)c1ccc2[nH]c(=O)oc2c1	none
COCCn1c(-c2ccc(-c3ccc([N+](=O)[O-])cc3Br)o2)nc2c1c(=O)[nH]c(=O)n2CC(C)C	MrgX1 antag -6.2
CCOC(=O)c1cc2c(ccn2C)n1Cc1ccc(Cl)cc1	none
CCNC(=S)N(CCCO)Cc1cc2cc3c(cc2[nH]c1=O)OCCO3	none
CCCCCCCC(O)CC(CC1CCCCC1)C(=O)NN (stereo unspecified)	none
COc1ccc(-c2csc3ncnc(NCCCO)c23)cc1	MrgX1 ag 33
COCCN(C(=O)CCl)C(C(=O)NC1CCCCC1)c1ccccc1C (stereo unspecified)	none
